EBI2 block – EBI2 receptor antagonists, beta-arrestin recruitment, primary screen, cell-based, luminescence, 7a,25-OHC stimulation, uHTS | 7a,25-OHC stimulated | inhibition, % at 5 µM | actives 0.81% (n = 360,000) | AID 651636, 2012; in the data active means inhibition above about 38%;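 further: enzyme fragment complementation signal reports receptor beta-arrestin coupling in cells; 0% = agonist plus DMSO wells and 100% = wells without agonist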
HTR2A ag – mouse Htr2a agonists via beta-arrestin recruitment, primary screen, cell-based, luminescence. 5-hydroxytryptamine receptor 2A (Mus musculus), P35363. AID 624169, 2012. CHO-K1 mHTR2A beta-arrestin complementation; percent of 30 µM serotonin response. actives 0.66% (n = 360,000). activation, % at 7.6 µM;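 active means activation above a run cutoff, the mean activation of all tested compounds plus 3 SD, cut at about 14% in these data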;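 further: 0% = plate median of compound wells and 100% = 30 µM serotonin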
MC4R ag barr – MC4R agonists recruiting beta-arrestin, primary screen, cell-based, luminescence, agonist arm of biased-ligand search | Melanocortin receptor 4 (Homo sapiens), P32245 | U2OS MC4R beta-arrestin complementation; percent of melanotan II response, DMSO zero | actives 0.98% (n = 360,000) | activation, % at 8.9 µM;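 active means activation above a per-plate cutoff, the mean activation of sample wells on that plate plus 3 SD, cut at about 8% in these data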
Target sequence (P32245 whole entry, looked up): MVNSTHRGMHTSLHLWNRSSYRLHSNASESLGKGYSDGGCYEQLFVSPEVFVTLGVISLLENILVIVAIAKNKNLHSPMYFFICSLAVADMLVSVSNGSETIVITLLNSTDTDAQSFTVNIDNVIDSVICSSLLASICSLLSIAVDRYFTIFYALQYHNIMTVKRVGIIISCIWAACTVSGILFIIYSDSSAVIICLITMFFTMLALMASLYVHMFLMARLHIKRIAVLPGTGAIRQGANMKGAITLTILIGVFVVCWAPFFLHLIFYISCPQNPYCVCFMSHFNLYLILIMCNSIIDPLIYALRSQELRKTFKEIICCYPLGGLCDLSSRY
MC4R antagonist – MC4R antagonists of cAMP signaling, primary screen, cell-based, TR-FRET, antagonist arm of biased-ligand search. MC4R-expressing cells, MTII-stimulated cAMP, LANCE TR-FRET. inhibition, % at 6.5 µM. actives 0.48% (n = 360,000). AID 540295, 2011;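 active means inhibition above its plate's cutoff, the mean of tested wells on that plate plus 3 SD, cut at about 29% in these data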;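 further: 0% = Melanotan II alone and 100% = Melanotan II plus saturating MCL0020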
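Material: human MC4R-expressing U2OS cells. Probe or stimulus: Melanotan II challenge. Dosing: 6.5 µM single dose. Times: 30-min compound, 1-h challenge, 1-h detection, room temperature. Technique: TR-FRET with Eu-cAMP and labeled anti-cAMP, 671 nm. Replication: singlicate.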
EBI2 conf – EBI2 antagonist hit retest, beta-arrestin, confirmation, cell-based, single concentration, luminescence, 7a,25-OHC stimulation; shares compounds with EBI2 block; 7a,25-OHC antagonism; inhibition, % at 5 µM; actives 29% (n = 2,400);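 active means inhibition of at least 50%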
EBI2 ag – EBI2 agonist activity of antagonist hits, confirmation, counter-screen for EBI2 antagonist project, cell-based, single concentration, agonist mode, luminescence; shares compounds with EBI2 block; EBI2-expressing cells, 60 min; 0% vehicle, 100% 7α,25-dihydroxycholesterol control; activation, % at 5 µM; 2,400 tested, under 10 active; AID 652000, 2013;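 active means activation of at least 50%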
bGal counter – E. coli beta-galactosidase enzyme inhibition, confirmation, counter-screen for EBI2 antagonist project, biochemical, luminescence, single concentration. shares compounds with EBI2 block. purified beta-galactosidase, luminescent Galacton Star, 15 min. inhibition, % at 5 µM. actives 1% (n = 2,400). AID 652176, 2013;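 active means replicate-average signal at least 3 plate SD below neutral wells, shown as high inhibition, flagging enzyme-inhibiting false positives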;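 further: 0% = DMSO wells with enzyme and 100% = wells lacking enzyme; higher means stronger loss of beta-gal luminescence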
* marks the source's active call; other numbers are inactive results; x = no result shown. Compounds with a hit are over-represented: about 2.8% of the library has one in this group of screens.

SMILES	EBI2 block	HTR2A ag	MC4R ag barr	MC4R antagonist	EBI2 conf	EBI2 ag	bGal counter
CCC(=O)NC(=S)Nc1ccc(N2CCN(C(=O)c3ccc(Cl)cc3)CC2)cc1	43*	13	0	5	11	0	-11
COc1ccc(NC(=O)c2cc3ccccc3o2)cn1	38*	-2	0	-1	19	1	7
COCCNC(=O)C1(C)CCCN(C(=O)c2cccc(C(F)(F)F)c2)C1 (configuration not stated)	2	2	0	-1	x	x	x
COc1ccccc1N1CCN(C(=O)c2oc3ccc(Br)cc3c2C)CC1	75*	-1	-2	-17	45	2	0
CCOC(=O)c1ccc(S(=O)(=O)N2CCN(C(C)=O)CC2)cc1	-4	3	1	2	x	x	x
Cc1cccc2c(C(=O)N3CCN(c4ccccc4)CC3)cc(-c3ccncc3)nc12	47*	-5	-5	-16	28	0	-2
CN(CCOc1ccc(Cl)cc1)C(=O)C1CCN(C(=O)c2ccc(Cl)cc2)CC1	74*	5	-2	-1	40	0	4
COc1ncccc1-c1cc2nc(NCCNC(C)=O)n(C)c(=O)c2s1	2	8	1	-28	x	x	x
COc1cc(/C=C2\C(=N)N3N=C(S(C)(=O)=O)SC3=NC2=O)cc(OC)c1OCCOc1ccc(C)cc1	-5	-5	-2	17	x	x	x
CCOC(=O)[C@]12CCCC=C1N(Cc1ccco1)C(=O)[C@H](CC(=O)N1CCCCC1)C2	3	4	x	x	x	x	x
O=C1C=C(c2ccc3ccccc3c2)C[C@@H](c2ccc(F)cc2)C1	77*	-9	0	-5	43	-1	-8
COc1ccc(Cn2c(=O)c3cccnc3n(Cc3ccc([N+](=O)[O-])cc3)c2=O)cc1	47*	-5	-1	2	10	1	-1
O=C1CNC(=O)/C1=C\c1ccc(O)cc1	2	-2	-1	-1	x	x	x
O=C(CCSc1ccc(Cl)cc1)NC12CC3CC(CC(C3)C1)C2	54*	-1	3	10	26	-1	-9
CC(=O)NCC1COc2ccccc2O1 (configuration not stated)	2	12	-2	0	x	x	x
CCc1nc2ccc(C(=O)NCCc3ccccn3)cn2c1N(C)Cc1cccs1	-2	-7	-1	2	x	x	x
Cc1cccc(N2CCN(C(=O)c3ccc4ccccc4c3)CC2C)c1 (configuration not stated)	65*	0	-1	7	42	-1	-15
CS(=O)(=O)N1CCN(c2ccccc2NC(=O)CSc2ccc(Cl)cc2)CC1	3	-1	-2	-10	x	x	x
CCc1cc2ccc(C)cc2nc1SCC(=O)c1ccc(NC(C)=O)cc1	13	-4	-2	1	x	x	x
O=C(/C=C/c1ccc(Cl)cc1)N1CCN(c2ccccn2)CC1	93*	7	2	-5	80*	-2	-8
COc1ccc(-c2cc(-c3nnc(COC(=O)c4ccc(O)cc4)o3)c3ccccc3n2)cc1OC	46*	-2	-1	22	8	4	5
CN(c1ccc([N+](=O)[O-])cc1C(=O)Nc1ccccc1)C1CCCCC1	41*	-3	3	0	32	0	-13
COc1ccc(-c2noc(N3CCC(C(=O)NCc4ccc(Cl)cc4)CC3)n2)cc1	47*	0	-1	-4	14	-2	-15
Cc1sc2ncnc(SCC(=O)NCC(C)C)c2c1C	-1	-2	-1	-1	x	x	x
Cc1cc(C)n(CCNC(=O)[C@H]2O[C@@H](n3ccc(N)nc3=O)[C@H](O)[C@@H]2O)n1	-1	-7	x	x	x	x	x
SMILES	EBI2 block	HTR2A ag	MC4R ag barr	MC4R antagonist	EBI2 conf	EBI2 ag	bGal counter
C=CCn1c(SCC(=O)NNC(=O)Nc2cccc(Cl)c2)nnc1-c1ccccc1	61*	6	1	0	11	-1	-10
COc1cc(C(=O)NCCNc2nc3ccc(C)cc3cc2C#N)cc(OC)c1OC	0	8	-1	7	x	x	x
COc1ccc(CCn2c(=O)c3cccnc3n(Cc3ccc([N+](=O)[O-])cc3)c2=O)cc1OC	10	-1	-1	12	x	x	x
COc1ccc(OCCN2CCN(S(=O)(=O)c3ccccc3C(F)(F)F)CC2)cc1	60*	-6	-1	-1	50*	1	-4
O=C(c1ccccc1)N1CCN(C(=O)c2cc3ccccc3o2)CC1	70*	-1	-1	5	55*	2	9
COc1cccc(OCc2nnc(SCC(=O)N3c4ccccc4Sc4ccc(Cl)cc43)o2)c1	53*	-6	-1	-1	28	0	-1
CC(C)c1ccc(NC(=S)Nc2ccc3cn[nH]c3c2)cc1	50*	-1	3	21	45	0	6
O=C(O)c1ccc(C(=O)C(=O)c2ccccc2)cc1	-1	-1	2	-1	x	x	x
Cc1ccc(S(=O)(=O)N2[C@@H](Cc3ccccc3)CO[C@H]2CC(=O)c2cccc3ccccc23)cc1	4	0	x	x	x	x	x
CCCCC(=O)N(C)c1c(CC)nc2c(OCC(=O)N3CCOCC3)cccn12	-5	0	-1	0	x	x	x
Cc1[nH]c2ccc(C(=O)N3CCN(c4ccccc4Cl)CC3)cc2c1C	78*	2	1	-3	56*	1	3
O=C(c1ccco1)N1CCN(C(=O)c2cc3c(=O)oc4ccccc4c3s2)CC1	80*	1	-3	1	61*	1	-4
